Measurements reported in ChEMBL document CHEMBL1777788, “Synthesis and in vitro antimicrobial activities of new (cyano-NNO-azoxy)pyrazole derivatives” (2011).
Values after ≈ are worked out from the molar mass of the structure shown.

How the values were obtained:
Candida parapsilosis [1] = test: Antimicrobial activity against Candida parapsilosis ATCC 22019 after 48 hrs by microdilution broth method; assay type: functional; details: Lodderomyces parapsilosis, ATCC 22019, 48 h
How it was run: (§1)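 Yeasts were grown overnight on Sabouraud dextrose agar at 35°C, suspended in water, and adjusted at 530 nm to McFarland 0.5 (approximately 1-5 x 10^6 CFU/ml). They were then diluted 1:100 and 1:20 in RPMI 1640 with 0.165 M MOPS and 2% glucose. Compound in DMSO was tested at ten concentrations, 0.25–256 mg/L, with incubation at 35°C. At 48 h, MIC was read spectrophotometrically as 50% turbidity reduction versus growth control.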

Candida albicans [2] = test: Antimicrobial activity against Candida albicans isolate 31 after 48 hrs by microdilution broth method; assay type: functional; details: isolate 31, 48 h; how it was run: as §1
Candida albicans [3] = test: Antimicrobial activity against Candida albicans isolate 41 after 48 hrs by microdilution broth method; assay type: functional; details: isolate 41, 48 h; how it was run: as §1
Candida albicans [4] = test: Antimicrobial activity against Candida albicans isolate 47 after 48 hrs by microdilution broth method; assay type: functional; details: isolate 47, 48 h; how it was run: as §1
Candida albicans [5] = test: Antimicrobial activity against Candida albicans isolate 48 after 48 hrs by microdilution broth method; assay type: functional; details: isolate 48, 48 h; how it was run: as §1
Pichia kudriavzevii [6] = test: Antimicrobial activity against Candida krusei isolate 31 after 48 hrs by microdilution broth method; assay type: functional; details: isolate 31, 48 h; how it was run: as §1
Pichia kudriavzevii [7] = test: Antimicrobial activity against Candida krusei isolate 43 after 48 hrs by microdilution broth method; assay type: functional
Pichia kudriavzevii [8] = test: Antimicrobial activity against Candida krusei isolate 48 after 48 hrs by microdilution broth method; assay type: functional
Candida tropicalis [9] = test: Antimicrobial activity against Candida tropicalis isolate 33 after 48 hrs by microdilution broth method; assay type: functional; details: isolate 33, 48 h; how it was run: as §1
Candida tropicalis [10] = test: Antimicrobial activity against Candida tropicalis isolate 11 after 48 hrs by microdilution broth method; assay type: functional; details: isolate 11, 48 h; how it was run: as §1
Candida tropicalis [11] = test: Antimicrobial activity against Candida tropicalis isolate 22 after 48 hrs by microdilution broth method; assay type: functional; details: isolate 22, 48 h; how it was run: as §1
Nakaseomyces glabratus [12] = test: Antimicrobial activity against Candida glabrata isolate 30 after 48 hrs by microdilution broth method; assay type: functional; how it was run: as §1
Nakaseomyces glabratus [13] = test: Antimicrobial activity against Candida glabrata isolate 32 after 48 hrs by microdilution broth method; assay type: functional; details: isolate 32, 48 h; how it was run: as §1
Nakaseomyces glabratus [14] = test: Antimicrobial activity against Candida glabrata isolate 46 after 48 hrs by microdilution broth method; assay type: functional; how it was run: as §1
Nakaseomyces glabratus [15] = test: Antimicrobial activity against Candida glabrata isolate 49 after 48 hrs by microdilution broth method; assay type: functional; how it was run: as §1
Candida parapsilosis [16] = test: Antimicrobial activity against Candida parapsilosis isolate 26 after 48 hrs by microdilution broth method; assay type: functional; details: Lodderomyces parapsilosis, isolate 26, 48 h; how it was run: as §1
Candida parapsilosis [17] = test: Antimicrobial activity against Candida parapsilosis isolate 44 after 48 hrs by microdilution broth method; assay type: functional; details: Lodderomyces parapsilosis, isolate 44, 48 h; how it was run: as §1
Candida parapsilosis [18] = test: Antimicrobial activity against Candida parapsilosis isolate 19 after 48 hrs by microdilution broth method; assay type: functional; details: Lodderomyces parapsilosis, isolate 19, 48 h; how it was run: as §1
[19] = system: Cryptococcus deneoformans; test: Antimicrobial activity against Cryptococcus neoformans var. neoformans isolate 14 after 48 hrs by microdilution broth method; assay type: functional; details: isolate 14, 48 h; how it was run: as §1
[20] = system: Cryptococcus deneoformans; test: Antimicrobial activity against Cryptococcus neoformans var. neoformans isolate 27 after 48 hrs by microdilution broth method; assay type: functional; details: isolate 27, 48 h; how it was run: as §1
[21] = system: Cryptococcus deneoformans; test: Antimicrobial activity against Cryptococcus neoformans var. neoformans isolate 30 after 48 hrs by microdilution broth method; assay type: functional; details: isolate 30, 48 h; how it was run: as §1
[22] = system: Cryptococcus deneoformans; test: Antimicrobial activity against Cryptococcus neoformans var. neoformans isolate 25 after 48 hrs by microdilution broth method; assay type: functional; details: isolate 25, 48 h; how it was run: as §1
Pichia kudriavzevii [23] = test: Antimicrobial activity against Candida krusei ATCC 6258 after 48 hrs by microdilution broth method; assay type: functional; details: ATCC 6258, 48 h
Escherichia coli = test: Antimicrobial activity against Escherichia coli isolate after 24 hrs by microdilution broth method
Proteus mirabilis = test: Antimicrobial activity against Proteus mirabilis isolate after 24 hrs by microdilution broth method
Pseudomonas aeruginosa [24] = test: Antimicrobial activity against Pseudomonas aeruginosa isolate 1 after 24 hrs by microdilution broth method; details: isolate 1, 24 h
Pseudomonas aeruginosa [25] = test: Antimicrobial activity against Pseudomonas aeruginosa isolate 2 after 24 hrs by microdilution broth method; details: isolate 2, 24 h
Staphylococcus aureus [26] = test: Antimicrobial activity against methicillin-resistant Staphylococcus aureus isolate after 24 hrs by microdilution broth method
Staphylococcus aureus [27] = test: Antimicrobial activity against methicillin-susceptible Staphylococcus aureus isolate after 24 hrs by microdilution broth method

Cc1c(/[N+]([O-])=N/C#N)c(-c2ccccn2)nn1C
MIC (Candida parapsilosis [1]): 128 µg/mL (≈ 528 µM) | MIC (Candida albicans [2]): 64 µg/mL (≈ 264 µM) | MIC (Candida albicans [3]): 16 µg/mL (≈ 66 µM) | MIC (Candida albicans [4]): 128 µg/mL (≈ 528 µM) | MIC (Candida albicans [5]): 128 µg/mL (≈ 528 µM) | MIC (Pichia kudriavzevii [6]): 16 µg/mL (≈ 66 µM) | MIC (Pichia kudriavzevii [7]): 16 µg/mL (≈ 66 µM) | MIC (Pichia kudriavzevii [8]): 8 µg/mL (≈ 33 µM) | MIC (Candida tropicalis [9]): 128 µg/mL (≈ 528 µM) | MIC (Candida tropicalis [10]): 128 µg/mL (≈ 528 µM) | MIC (Candida tropicalis [11]): 128 µg/mL (≈ 528 µM) | MIC (Nakaseomyces glabratus [12]): 64 µg/mL (≈ 264 µM) | MIC (Nakaseomyces glabratus [13]): 4 µg/mL (≈ 16.5 µM) | MIC (Nakaseomyces glabratus [14]): 64 µg/mL (≈ 264 µM) | MIC (Nakaseomyces glabratus [15]): 128 µg/mL (≈ 528 µM) | MIC (Candida parapsilosis [16]): 128 µg/mL (≈ 528 µM) | MIC (Candida parapsilosis [17]): 128 µg/mL (≈ 528 µM) | MIC (Candida parapsilosis [18]): 128 µg/mL (≈ 528 µM) | MIC [19]: 16 µg/mL (≈ 66 µM) | MIC [20]: 16 µg/mL (≈ 66 µM) | MIC [21]: 8 µg/mL (≈ 33 µM) | MIC [22]: 8 µg/mL (≈ 33 µM) | MIC (Pichia kudriavzevii [23]): 16 µg/mL (≈ 66 µM) | MIC (Escherichia coli): > 128 µg/mL | MIC (Proteus mirabilis): > 128 µg/mL | MIC (Pseudomonas aeruginosa [24]): > 128 µg/mL | MIC (Pseudomonas aeruginosa [25]): > 128 µg/mL | MIC (Staphylococcus aureus [26]): 32 µg/mL (≈ 132 µM) | MIC (Staphylococcus aureus [27]): 64 µg/mL (≈ 264 µM)

Cc1cc(-c2nn(C)c(C)c2/[N+]([O-])=N/C#N)nn1C
MIC (Candida parapsilosis [1]): > 128 µg/mL | MIC (Candida albicans [2]): 64 µg/mL (≈ 247 µM) | MIC (Candida albicans [3]): > 128 µg/mL | MIC (Candida albicans [4]): > 128 µg/mL | MIC (Candida albicans [5]): > 128 µg/mL | MIC (Pichia kudriavzevii [6]): > 128 µg/mL | MIC (Pichia kudriavzevii [7]): > 128 µg/mL | MIC (Pichia kudriavzevii [8]): > 128 µg/mL | MIC (Candida tropicalis [9]): > 128 µg/mL | MIC (Candida tropicalis [10]): > 128 µg/mL | MIC (Candida tropicalis [11]): > 128 µg/mL | MIC (Nakaseomyces glabratus [12]): > 128 µg/mL | MIC (Nakaseomyces glabratus [13]): > 128 µg/mL | MIC (Nakaseomyces glabratus [14]): > 128 µg/mL | MIC (Nakaseomyces glabratus [15]): > 128 µg/mL | MIC (Candida parapsilosis [16]): > 128 µg/mL | MIC (Candida parapsilosis [17]): > 128 µg/mL | MIC (Candida parapsilosis [18]): > 128 µg/mL | MIC [19]: 16 µg/mL (≈ 61.7 µM) | MIC [20]: 16 µg/mL (≈ 61.7 µM) | MIC [21]: 16 µg/mL (≈ 61.7 µM) | MIC [22]: 16 µg/mL (≈ 61.7 µM) | MIC (Pichia kudriavzevii [23]): > 128 µg/mL | MIC (Escherichia coli): > 128 µg/mL | MIC (Proteus mirabilis): > 128 µg/mL | MIC (Pseudomonas aeruginosa [24]): > 128 µg/mL | MIC (Pseudomonas aeruginosa [25]): > 128 µg/mL | MIC (Staphylococcus aureus [26]): 32 µg/mL (≈ 123 µM) | MIC (Staphylococcus aureus [27]): 32 µg/mL (≈ 123 µM)
